Assay [1] deals with T1, Low molecular weight phosphotyrosine protein phosphatase (Homo sapiens, UniProt P24666).
T1 sequence (P24666 whole entry): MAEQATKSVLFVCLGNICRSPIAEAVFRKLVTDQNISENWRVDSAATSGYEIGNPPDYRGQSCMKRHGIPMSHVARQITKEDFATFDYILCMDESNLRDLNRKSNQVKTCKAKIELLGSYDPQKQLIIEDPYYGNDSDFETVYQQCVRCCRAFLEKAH
The assay can be described thus: Competitive inhibition of LMW-PTP isoform B (unknown origin) using para-nitrophenyl phosphate as substrate by Lineweaver-Burk plot analysis. The procedure, abridged:
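Recombinant His-tagged LMW-PTP from E. coli, Ni-NTA then Sephadex G75 purified. pNPP hydrolysis in 50 mM 3,3-dimethylglutarate buffer, pH 7.0, 25 °C. Reaction started by adding enzyme to mixes of varied pNPP and varied inhibitor concentrations, run 5-10 min, quenched with 5N NaOH. p-Nitrophenol read at 405 nm, blank without enzyme subtracted. Ki from enzyme-kinetics fitting.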

In assay [2] the target is T1, Low molecular weight phosphotyrosine protein phosphatase. The assay can be described thus: Competitive inhibition of His-tagged LMW-PTP isoform A (unknown origin) expressed in Escherichia coli BL21 cells using para-nitrophenyl phosphate as substrate by Lineweaver-Burk plot analysis. Put shortly: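 Recombinant enzyme Ni-NTA purified (Tris pH 7.8, 500 mM NaCl, 250 mM imidazole elution), then Sephadex G75. pNPP hydrolysis in 50 mM 3,3-dimethylglutarate, pH 7.0, 25 °C. Enzyme added last to mixes of varied pNPP and inhibitor concentrations, 5-10 min, NaOH quench. p-nitrophenol read at 405 nm (ε 18,000 M-1cm-1), no-enzyme blank subtracted. Ki fitted by enzyme-kinetics regression.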

In assay [3] the target is T2, RNA polymerase II subunit A C-terminal domain phosphatase SSU72 (Homo sapiens, UniProt Q9NP77).
T2 sequence (Q9NP77 whole entry): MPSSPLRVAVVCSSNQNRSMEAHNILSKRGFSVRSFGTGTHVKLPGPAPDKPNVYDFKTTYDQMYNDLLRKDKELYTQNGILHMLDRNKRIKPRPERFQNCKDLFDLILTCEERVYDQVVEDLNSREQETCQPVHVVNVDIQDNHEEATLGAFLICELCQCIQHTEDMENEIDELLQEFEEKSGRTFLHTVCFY
The assay can be described thus: Inhibition of His-tagged SSu72 (unknown origin) expressed in Escherichia coli BL21 cells using para-nitrophenyl phosphate as substrate incubated for 5 to 10 mins by microplate reader based spectrophotometric analysis.

Assay [4] in a line: Inhibition of His-tagged PTP-H1 (unknown origin) expressed in Escherichia coli BL21 cells using para-nitrophenyl phosphate as substrate incubated for 5 to 10 mins by microplate reader based spectrophotometric analysis. On the set-up: species or system Homo sapiens. The procedure, abridged: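 Enzyme at 5-20 nM was added to substrate plus a range of inhibitor concentrations and run 5-10 min at room temperature. Quenched with 5N NaOH and p-nitrophenol read at 405 nm (ε 18,000 M-1cm-1), with a no-enzyme background correction. IC50 from curve fitting.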

Assay [5] addresses T1, Low molecular weight phosphotyrosine protein phosphatase. The assay can be described thus: Inhibition of His-tagged LMW-PTP isoform A (unknown origin) expressed in Escherichia coli BL21 cells using para-nitrophenyl phosphate as substrate incubated for 5 to 10 mins by microplate reader based spectrophotometric analysis.
The target of assay [6] is Low molecular weight phosphotyrosine protein phosphatase (Homo sapiens) (UniProt P24666). The assay can be described thus: Inhibition of LMW-PTP isoform A in human HepG2 cells assessed as increase in insulin-induced Akt phosphorylation at 16 uM pretreated for 2 hrs followed by insulin stimulation and measured after 30 mins by Western blot analysis. It counts as cell-based. Put shortly:
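HepG2 cells in DMEM with 10% FBS at 37 °C and 5% CO2 were grown to 60-80% confluence and serum-starved overnight. They were given vehicle or compound for 2 h, then 50 nM insulin for 30 min. Lysates were run on 10% SDS-PAGE and immunoblotted for phospho-AKT and total AKT with ECL detection. Densitometric pAKT/AKT ratios were normalized to vehicle.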
(A western blot detects proteins with antibodies after separation by electrophoresis.)

In assay [7] the target is T3, Dual specificity protein phosphatase 23 (Homo sapiens, UniProt Q9BVJ7).
T3 sequence (Q9BVJ7 whole entry): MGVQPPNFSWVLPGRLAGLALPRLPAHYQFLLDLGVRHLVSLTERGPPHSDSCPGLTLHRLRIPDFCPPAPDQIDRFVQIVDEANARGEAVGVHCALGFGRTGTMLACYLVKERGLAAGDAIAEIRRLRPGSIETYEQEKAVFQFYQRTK
The assay can be described thus: Inhibition of His-tagged VHZ (unknown origin) expressed in Escherichia coli BL21 cells using para-nitrophenyl phosphate as substrate incubated for 5 to 10 mins by microplate reader based spectrophotometric analysis.

Assay [8] deals with Tyrosine-protein phosphatase non-receptor type 13 (Homo sapiens, UniProt Q12923). The assay can be described thus: Inhibition of His-tagged FAP1 (unknown origin) expressed in Escherichia coli BL21 cells using para-nitrophenyl phosphate as substrate incubated for 5 to 10 mins by microplate reader based spectrophotometric analysis.

Activity calls are given as the source filed them. The rule behind the calls is not given here. Where only a bound is given, the exact number is not on record here.

Chain of Tyrosine-protein phosphatase non-receptor type 13 (Q12923 whole entry): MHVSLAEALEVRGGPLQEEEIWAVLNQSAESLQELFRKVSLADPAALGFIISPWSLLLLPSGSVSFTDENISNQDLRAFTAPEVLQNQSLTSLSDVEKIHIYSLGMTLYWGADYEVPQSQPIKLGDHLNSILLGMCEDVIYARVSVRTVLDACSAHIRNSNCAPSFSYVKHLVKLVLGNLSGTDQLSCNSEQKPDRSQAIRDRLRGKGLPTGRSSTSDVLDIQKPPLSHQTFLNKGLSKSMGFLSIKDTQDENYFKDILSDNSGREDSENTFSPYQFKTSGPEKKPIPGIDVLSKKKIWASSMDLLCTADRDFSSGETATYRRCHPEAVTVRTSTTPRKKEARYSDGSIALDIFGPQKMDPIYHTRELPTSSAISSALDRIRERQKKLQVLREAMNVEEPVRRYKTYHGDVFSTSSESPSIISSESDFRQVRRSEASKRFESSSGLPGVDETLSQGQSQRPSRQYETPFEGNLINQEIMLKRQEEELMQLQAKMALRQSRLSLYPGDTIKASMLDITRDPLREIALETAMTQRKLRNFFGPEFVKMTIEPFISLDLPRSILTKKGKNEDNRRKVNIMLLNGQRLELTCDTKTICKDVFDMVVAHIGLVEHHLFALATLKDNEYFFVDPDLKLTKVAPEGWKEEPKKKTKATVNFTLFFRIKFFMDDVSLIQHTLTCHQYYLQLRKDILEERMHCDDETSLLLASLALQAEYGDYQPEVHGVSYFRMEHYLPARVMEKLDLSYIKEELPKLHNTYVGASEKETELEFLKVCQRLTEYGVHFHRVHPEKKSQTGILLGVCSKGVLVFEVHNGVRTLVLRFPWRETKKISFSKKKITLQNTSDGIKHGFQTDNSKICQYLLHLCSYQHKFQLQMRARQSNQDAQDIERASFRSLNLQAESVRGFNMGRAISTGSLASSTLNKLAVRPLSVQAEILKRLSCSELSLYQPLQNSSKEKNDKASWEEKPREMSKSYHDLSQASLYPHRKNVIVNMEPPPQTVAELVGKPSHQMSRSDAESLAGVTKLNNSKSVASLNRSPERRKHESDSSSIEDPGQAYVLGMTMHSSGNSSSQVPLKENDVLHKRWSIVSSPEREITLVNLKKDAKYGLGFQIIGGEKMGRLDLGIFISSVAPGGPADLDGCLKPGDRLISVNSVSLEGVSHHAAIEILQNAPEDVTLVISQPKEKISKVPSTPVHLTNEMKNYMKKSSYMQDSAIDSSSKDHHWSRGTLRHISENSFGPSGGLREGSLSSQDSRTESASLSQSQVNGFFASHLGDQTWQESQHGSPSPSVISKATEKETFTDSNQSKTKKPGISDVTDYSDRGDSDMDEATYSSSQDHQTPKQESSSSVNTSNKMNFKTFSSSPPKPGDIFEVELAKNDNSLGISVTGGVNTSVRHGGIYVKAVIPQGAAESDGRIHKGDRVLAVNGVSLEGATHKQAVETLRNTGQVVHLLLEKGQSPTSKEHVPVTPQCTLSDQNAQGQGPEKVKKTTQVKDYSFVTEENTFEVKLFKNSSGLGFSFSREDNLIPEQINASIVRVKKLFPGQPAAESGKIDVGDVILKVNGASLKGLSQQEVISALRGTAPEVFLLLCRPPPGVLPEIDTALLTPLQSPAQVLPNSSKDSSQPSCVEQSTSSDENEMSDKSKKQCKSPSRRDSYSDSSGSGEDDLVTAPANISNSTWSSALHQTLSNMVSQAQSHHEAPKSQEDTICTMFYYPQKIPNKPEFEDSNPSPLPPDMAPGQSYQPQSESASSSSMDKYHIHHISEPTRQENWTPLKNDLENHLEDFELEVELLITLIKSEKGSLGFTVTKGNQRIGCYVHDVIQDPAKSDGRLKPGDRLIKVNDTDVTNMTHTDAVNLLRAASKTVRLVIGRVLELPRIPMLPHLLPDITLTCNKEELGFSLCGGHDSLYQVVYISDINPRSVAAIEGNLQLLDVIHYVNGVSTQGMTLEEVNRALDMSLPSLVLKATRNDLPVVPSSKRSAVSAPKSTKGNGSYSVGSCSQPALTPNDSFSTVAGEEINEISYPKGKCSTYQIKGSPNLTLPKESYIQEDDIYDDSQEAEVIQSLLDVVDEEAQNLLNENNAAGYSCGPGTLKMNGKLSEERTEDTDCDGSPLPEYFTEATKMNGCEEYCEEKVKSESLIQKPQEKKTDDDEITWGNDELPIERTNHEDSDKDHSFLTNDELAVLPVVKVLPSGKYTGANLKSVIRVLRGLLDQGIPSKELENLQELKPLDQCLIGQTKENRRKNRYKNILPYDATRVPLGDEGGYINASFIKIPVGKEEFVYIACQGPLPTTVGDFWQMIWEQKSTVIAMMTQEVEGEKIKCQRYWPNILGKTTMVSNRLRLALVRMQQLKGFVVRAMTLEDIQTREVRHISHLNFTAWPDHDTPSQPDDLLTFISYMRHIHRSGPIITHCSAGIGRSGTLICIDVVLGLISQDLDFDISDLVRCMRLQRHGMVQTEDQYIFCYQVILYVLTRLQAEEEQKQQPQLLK

The term Ki denotes the dissociation constant of the complex between target and ligand, obtained from inhibition or displacement. The low end stands for tighter binding, the high end for weaker binding. Usually IC50 stands for the concentration needed to halve the response being measured. For `O=C(Nc1nc2ccccc2s1)C(c1ccccc1)S(=O)(=O)O` (stereo unspecified), the Ki is 1.7 µM in assay [1] and 3.2 µM in assay [2]. The figures for the IC50 in assay [3] and in assay [4] were 69.9 µM and greater than 200 µM, respectively.

The compound `O=C(Nc1nc2ccccc2s1)C(c1ccccc1F)S(=O)(=O)O` (stereo unspecified) yielded an IC50 in assay [5] greater than 200 µM.

Consider `O=C(Cc1ccccc1)Nc1nc2ccc([N+](=O)[O-])cc2s1`, for which the IC50 in assay [5] was greater than 100 µM. For the same compound, the inhibition entry in assay [6] is “inactive”.

In assay [5], `O=C(Nc1nc2ccccc2s1)C(c1ccc(Br)cc1)S(=O)(=O)O` (stereo unspecified) came in with an IC50 of 106 µM.

`N#Cc1cccc(C(C(=O)Nc2nc3ccccc3s2)S(=O)(=O)O)c1` (stereo unspecified): the IC50 in assay [5] was greater than 200 µM.

For `O=C(Nc1nc2ccccc2s1)C(c1cccc(F)c1)S(=O)(=O)O` (stereo unspecified), the IC50 in assay [5] was 50 µM.

As for `O=C(Nc1nc2ccccc2s1)C(c1ccccc1Cl)S(=O)(=O)O` (stereo unspecified), the IC50 in assay [5] was greater than 200 µM.

In turn, `O=C(Nc1ccccc1)C(c1ccccc1)S(=O)(=O)O` (stereo unspecified) registered a half-inhibitory concentration (IC50) in assay [5] greater than 100 µM.

Compound `Cc1ccc(C(C(=O)Nc2nc3ccccc3s2)S(=O)(=O)O)cc1` (stereo unspecified) displayed an IC50 in assay [5] of 91.4 µM.

`Cc1cccc(C(C(=O)Nc2nc3ccccc3s2)S(=O)(=O)O)c1` (stereo unspecified) showed an IC50 in assay [5] greater than 200 µM.

Turning to `O=C(Nc1ccc(N2CCOCC2)cc1)C(c1ccccc1)S(=O)(=O)O` (stereo unspecified), the IC50 in assay [7] and in assay [4] was greater than 200 µM each time.

In turn, `Cc1ccccc1C(C(=O)Nc1nc2ccccc2s1)S(=O)(=O)O` (stereo unspecified) registered a concentration for half-maximal inhibition (IC50) in assay [5] greater than 200 µM.

For the compound `O=C(Nc1nccs1)C(c1ccccc1)S(=O)(=O)O` (stereo unspecified), in assay [5], the IC50 turned out to be 72 µM.

In assay [5], `CCCNC(=O)C(c1ccccc1)S(=O)(=O)O` (stereo unspecified) showed an IC50 greater than 200 µM.

In the case of `CCOC(=O)c1ccc2nc(NC(=O)C(c3ccccc3)S(=O)(=O)O)sc2c1` (stereo unspecified), in assay [5], half-maximal inhibition (IC50) required 3.1 µM.

With `O=C(Nc1ccc2nc(C(F)(F)F)[nH]c2c1)C(c1ccccc1)S(=O)(=O)O` (stereo unspecified), the IC50 in assay [8] and in assay [4] was greater than 200 µM in each case.

`O=C(Nc1cnc2ccccc2c1)C(c1ccccc1)S(=O)(=O)O` (stereo unspecified): the IC50 in assay [7] and in assay [4] was greater than 200 µM in each case.

Take `O=C(Nc1nc2ccccc2s1)C(c1cccc([N+](=O)[O-])c1)S(=O)(=O)O` (stereo unspecified): in assay [5], the IC50 was greater than 200 µM.

In assay [5], `O=C(Nc1nc2ccccc2s1)C(c1cccc(C(F)(F)F)c1)S(=O)(=O)O` (stereo unspecified) gave an IC50 greater than 200 µM.

These data come from ChEMBL document CHEMBL4715770, “Inhibition of Low Molecular Weight Protein Tyrosine Phosphatase by an Induced-Fit Mechanism” (J Med Chem, 2016).
